Results as given in ChEMBL document CHEMBL3352472, “Discovery of 4-aryl-7-hydroxyindoline-based P2Y1 antagonists as novel antiplatelet agents” (J Med Chem, 2014).
In brackets after ≈: the same amount, converted by molar mass. Each block holds one compound with its values, some of them ahead of it. Activity calls are given as the source filed them. The calls are words filed in the database; no cut-off is given here.

Columns and labels:
[1] = Metabolic stability in mouse liver microsomes assessed as compound remaining at 0.5 uM after 10 mins; assay type: ADME; conditions: read-out: Stability
Summary of the method: (§1)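 Compound at 0.5 μM incubated 10 min with 1 mg/mL human, rat or mouse liver microsomes; percentage of parent remaining reported.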

[2] = system: Oryctolagus cuniculus; test: Antithrombotic activity in rabbit model of electrically-induced carotid artery thrombosis assessed as reduction in thrombus formation at 0.3 mg/kg, iv + 1 mg/kg/hr, iv dosed 30 mins before electrical stimulation (reference value: 3 +/- 2%); assay type: functional
[3] = system: Oryctolagus cuniculus; test: Induction of bleeding time in rabbit model of electrically-induced carotid artery thrombosis at 90% antithrombotic dose administered 30 mins before electrical stimulation (reference value: 1 +/- 0.05); assay type: organism-based; conditions: in vivo, 0.5 h
[4] = system: Oryctolagus cuniculus; test: Induction of bleeding time in rabbit model of electrically-induced carotid artery thrombosis at 0.003 mg/kg, iv + 0.01 mg/kg/hr, iv dosed 30 mins before electrical stimulation (reference value: 1 +/- 0.05); assay type: organism-based; conditions: in vivo, 0.5 h
[5] = biological target: P2Y purinoceptor 1 (Homo sapiens, UniProt P47900); test: Antagonist activity at P2Y1 receptor in washed human platelets assessed as 1 uM 2-methylthio-ADP-induced calcium flux by FLIPR assay; assay type: functional
Sequence of P2Y purinoceptor 1 (P47900 whole entry): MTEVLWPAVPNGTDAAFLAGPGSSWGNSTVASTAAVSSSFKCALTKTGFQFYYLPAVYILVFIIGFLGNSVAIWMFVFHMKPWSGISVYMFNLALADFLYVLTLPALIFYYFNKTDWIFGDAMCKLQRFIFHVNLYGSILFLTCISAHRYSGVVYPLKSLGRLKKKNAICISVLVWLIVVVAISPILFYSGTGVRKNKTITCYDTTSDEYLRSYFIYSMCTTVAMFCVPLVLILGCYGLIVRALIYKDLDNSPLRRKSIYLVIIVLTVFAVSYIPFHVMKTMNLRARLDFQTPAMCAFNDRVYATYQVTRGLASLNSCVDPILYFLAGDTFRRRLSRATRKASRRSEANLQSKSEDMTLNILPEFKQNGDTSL

[6] = Half life in rat at 0.5 mg/kg, iv by discrete dosing method; assay type: ADME, organism-based; set-up: dose 0.5 mg/kg, route intravenous; conditions: in vivo
Summary of the method: (§2)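 Discrete rat PK; 0.5 mg/kg iv given in solution in DMAc/cremophor/EtOH/water (10/10/10/70).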

[7] = Volume of distribution in rat at 0.5 mg/kg, iv by discrete dosing method; assay type: ADME, organism-based; set-up: dose 0.5 mg/kg, route intravenous; conditions: in vivo; summary of the method: as §2
[8] = Metabolic stability in human liver microsomes assessed as compound remaining at 0.5 uM after 10 mins; assay type: ADME; conditions: read-out: Stability; summary of the method: as §1
[9] = system: Oryctolagus cuniculus; test: Antithrombotic activity in rabbit model of electrically-induced carotid artery thrombosis assessed as reduction in thrombus formation at 0.1 mg/kg, iv + 0.033 mg/kg/hr, iv dosed 30 mins before electrical stimulation (reference value: 3 +/- 2%); assay type: functional
[10] = system: Oryctolagus cuniculus; test: Induction of bleeding time in rabbit model of electrically-induced carotid artery thrombosis at 0.1 mg/kg, iv + 0.033 mg/kg/hr, iv dosed 30 mins before electrical stimulation (reference value: 1 +/- 0.05); assay type: organism-based; conditions: in vivo, 0.5 h
[11] = Clearance in rat at 0.5 mg/kg, iv by discrete dosing method; assay type: ADME, organism-based; set-up: dose 0.5 mg/kg, route intravenous; conditions: in vivo; summary of the method: as §2
[12] = system: Oryctolagus cuniculus; test: Antithrombotic activity in rabbit model of electrically-induced carotid artery thrombosis assessed as reduction in thrombus formation at 0.003 mg/kg, iv + 0.01 mg/kg/hr, iv dosed 30 mins before electrical stimulation (reference value: 3 +/- 2%); assay type: functional
[13] = system: Oryctolagus cuniculus; test: Induction of bleeding time in rabbit model of electrically-induced carotid artery thrombosis at 0.03 mg/kg, iv + 0.1 mg/kg/hr, iv dosed 30 mins before electrical stimulation (reference value: 1 +/- 0.05); assay type: organism-based; conditions: in vivo, 0.5 h
[14] = Aqueous solubility of the compound; assay type: physicochemical; conditions: buffer
Summary of the method: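 Amorphous solid; solubility measured at pH 3.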

[15] = system: Oryctolagus cuniculus; test: Antithrombotic activity in rabbit model of electrically-induced carotid artery thrombosis assessed as reduction in thrombus formation at 0.03 mg/kg, iv + 0.1 mg/kg/hr, iv dosed 30 mins before electrical stimulation (reference value: 3 +/- 2%); assay type: functional
[16] = Metabolic stability in rat liver microsomes assessed as compound remaining at 0.5 uM after 10 mins; assay type: ADME; conditions: read-out: Stability; summary of the method: as §1
[17] = system: Oryctolagus cuniculus; test: Induction of bleeding time in rabbit model of electrically-induced carotid artery thrombosis at 0.3 mg/kg, iv + 1 mg/kg/hr, iv dosed 30 mins before electrical stimulation (reference value: 1 +/- 0.05); assay type: organism-based; conditions: in vivo, 0.5 h
[18] = system: Oryctolagus cuniculus; test: Antithrombotic activity in rabbit model of electrically-induced carotid artery thrombosis assessed as reduction in thrombus formation at 0.01 mg/kg, iv + 0.033 mg/kg/hr, iv dosed 30 mins before electrical stimulation (reference value: 3 +/- 2%); assay type: functional
[19] = Antagonist activity at P2Y1 receptor in platelet-enriched rabbit plasma assessed as 10 uM ADP-induced platelet aggregation preincubated for 1 min followed by ADP induction measured at 5 mins by aggregometric analysis; assay type: cell-free; conditions: Oryctolagus cuniculus
[20] = system: Oryctolagus cuniculus; test: Induction of bleeding time in rabbit model of electrically-induced carotid artery thrombosis at 0.01 mg/kg, iv + 0.033 mg/kg/hr, iv dosed 30 mins before electrical stimulation (reference value: 1 +/- 0.05); assay type: organism-based; conditions: in vivo, 0.5 h
[21] = Oral bioavailability in rat at 15 mg/kg by discrete dosing method; assay type: ADME, organism-based; conditions: in vivo
Summary of the method: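 Discrete rat PK; 15 mg/kg oral and 0.5 mg/kg iv, both in solution in DMAc/cremophor/EtOH/water (10/10/10/70).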

[22] = Oral bioavailability in rat at 0.5 mg/kg by cassette dosing method; assay type: ADME, organism-based; conditions: in vivo
[23] = Clearance in rat at 0.5 mg/kg by cassette dosing method; assay type: ADME, organism-based; set-up: dose 0.5 mg/kg; conditions: in vivo
[24] = biological target: P2Y purinoceptor 12 (Homo sapiens, UniProt Q9H244); test: Antagonist activity at P2Y12 receptor (unknown origin)
Sequence of P2Y purinoceptor 12 (Q9H244 whole entry): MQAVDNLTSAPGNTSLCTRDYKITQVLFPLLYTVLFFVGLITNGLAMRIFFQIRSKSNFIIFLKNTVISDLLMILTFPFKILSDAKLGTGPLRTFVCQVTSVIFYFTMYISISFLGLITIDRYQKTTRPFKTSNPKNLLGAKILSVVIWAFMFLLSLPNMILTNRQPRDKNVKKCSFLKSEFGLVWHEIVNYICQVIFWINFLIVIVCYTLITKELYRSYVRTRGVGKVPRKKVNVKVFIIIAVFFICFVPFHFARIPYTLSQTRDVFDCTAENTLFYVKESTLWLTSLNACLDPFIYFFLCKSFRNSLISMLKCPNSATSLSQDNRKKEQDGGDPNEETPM

[25] = Aqueous solubility of the compound at pH 3 using compound in amorphous solid form; assay type: physicochemical; conditions: buffer
[26] = Volume of distribution at steady state in rat at 0.5 mg/kg by cassette dosing method; assay type: ADME, organism-based; set-up: dose 0.5 mg/kg; conditions: in vivo, read-out: Vdss
[27] = system: Oryctolagus cuniculus; test: Antithrombotic activity in rabbit model of electrically-induced carotid artery thrombosis assessed as reduction in thrombus formation dosed 30 mins before electrical stimulation; assay type: functional, organism-based
[28] = system: Oryctolagus cuniculus; test: Induction of bleeding time in rabbit model of electrically-induced carotid artery thrombosis administered 30 mins before electrical stimulation; assay type: organism-based; conditions: in vivo, 0.5 h
Summary of the method: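 Rabbits received an iv bolus plus continuous infusion (0.003 + 0.01 up to 0.3 + 1 mg/kg + mg·kg−1·h−1), started 30 min before carotid electrical stimulation and maintained throughout. Vehicle was 10% DMAc/2.5% PVP-K12/1% Pluronic F-108/D5W. Bleeding time was recorded up to 20 min after cuticle incision and expressed as fold of vehicle; mean ± SEM, n = 5–8 per group.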

[29] = biological target: P2Y purinoceptor 2 (Homo sapiens, UniProt P41231); test: Antagonist activity at P2Y2 receptor (unknown origin)
Sequence of P2Y purinoceptor 2 (P41231 whole entry): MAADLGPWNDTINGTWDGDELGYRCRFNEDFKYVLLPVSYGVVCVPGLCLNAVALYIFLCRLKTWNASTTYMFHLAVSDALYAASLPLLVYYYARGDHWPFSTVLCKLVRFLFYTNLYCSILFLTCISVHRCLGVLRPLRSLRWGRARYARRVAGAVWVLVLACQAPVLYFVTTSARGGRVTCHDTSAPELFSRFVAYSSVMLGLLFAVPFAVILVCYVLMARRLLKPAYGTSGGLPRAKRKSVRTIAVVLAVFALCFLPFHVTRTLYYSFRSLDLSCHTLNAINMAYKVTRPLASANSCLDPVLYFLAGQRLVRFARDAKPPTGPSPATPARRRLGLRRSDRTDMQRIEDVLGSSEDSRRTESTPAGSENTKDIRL

[30] = biological target: hERG (KCNH2) (Homo sapiens, UniProt Q12809); test: Inhibition of human ERG at 1 uM by patch clamp assay
Sequence of hERG (KCNH2) (Q12809 whole entry): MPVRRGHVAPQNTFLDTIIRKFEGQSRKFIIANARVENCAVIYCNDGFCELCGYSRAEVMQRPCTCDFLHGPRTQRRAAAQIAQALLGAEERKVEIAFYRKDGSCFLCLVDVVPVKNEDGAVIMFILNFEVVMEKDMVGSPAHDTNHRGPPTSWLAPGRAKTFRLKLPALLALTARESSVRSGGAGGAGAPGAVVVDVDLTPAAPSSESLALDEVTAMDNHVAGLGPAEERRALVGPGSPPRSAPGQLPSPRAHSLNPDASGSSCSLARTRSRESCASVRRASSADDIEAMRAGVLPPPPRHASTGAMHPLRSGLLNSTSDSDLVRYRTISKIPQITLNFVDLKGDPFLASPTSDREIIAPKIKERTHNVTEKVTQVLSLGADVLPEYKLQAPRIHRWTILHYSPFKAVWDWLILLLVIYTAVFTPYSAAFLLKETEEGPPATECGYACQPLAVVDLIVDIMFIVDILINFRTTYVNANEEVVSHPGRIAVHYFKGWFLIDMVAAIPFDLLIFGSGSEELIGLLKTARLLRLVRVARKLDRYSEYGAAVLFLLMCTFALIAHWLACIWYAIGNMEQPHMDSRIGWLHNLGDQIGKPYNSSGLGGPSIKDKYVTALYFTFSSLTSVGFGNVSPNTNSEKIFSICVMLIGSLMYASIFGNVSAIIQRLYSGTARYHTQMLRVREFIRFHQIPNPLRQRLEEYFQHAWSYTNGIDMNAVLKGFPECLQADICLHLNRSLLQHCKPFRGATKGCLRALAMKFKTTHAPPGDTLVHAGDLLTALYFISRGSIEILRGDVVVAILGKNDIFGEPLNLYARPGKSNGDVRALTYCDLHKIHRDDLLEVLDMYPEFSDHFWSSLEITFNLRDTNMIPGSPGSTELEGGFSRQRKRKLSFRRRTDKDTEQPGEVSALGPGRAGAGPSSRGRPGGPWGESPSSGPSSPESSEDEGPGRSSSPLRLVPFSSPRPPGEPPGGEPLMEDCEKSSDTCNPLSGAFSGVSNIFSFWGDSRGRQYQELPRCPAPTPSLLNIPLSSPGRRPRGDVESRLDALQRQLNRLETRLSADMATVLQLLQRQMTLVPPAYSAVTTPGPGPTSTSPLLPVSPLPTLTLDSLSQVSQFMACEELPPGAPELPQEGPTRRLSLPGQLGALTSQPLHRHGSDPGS

- remaining at 10 min, 0.5 µM [1]: 79%
- fold change (FC) [3]: 4.7
- fold change (FC) [4]: 1.1
- IC50 [5]: 0.00106 µM
- half-life [6]: 12 h
- Vd [7]: 0.4 L/kg
- remaining at 10 min, 0.5 µM [8]: 83%
- fold change (FC) [10]: 3.7
- clearance [11]: 1.3 mL/min/kg
- fold change (FC) [13]: 2.7
- solubility [14]: < 1 µg/mL
- remaining at 10 min, 0.5 µM [16]: 90%
- fold change (FC) [17]: 4.7
- IC50 [19]: 0.087 µM
- fold change (FC) [20]: 1.4
- bioavailability [21]: 10%
Structure (SMILES): CC1(C)CN(c2ccccc2NC(=O)Nc2ccc(OC(F)(F)F)cc2)c2c(O)cc(F)c(-c3ccc(Cl)cc3)c21
- inhibition (INH) [2]: 95%
- inhibition (INH) [9]: 72%
- inhibition (INH) [12]: 22%
- inhibition (INH) [15]: 50%
- inhibition (INH) [18]: 46%

Structure (SMILES): CC(C)(C)CN1CCC2(CC1)CN(c1ccccc1NC(=O)Nc1nc3ccc(Cl)nc3s1)c1c(O)cc(F)c(-c3ccc(F)cc3)c12
- bioavailability [22]: 30%
- clearance [23]: 4 mL/min/kg
- remaining at 10 min, 0.5 µM [1]: 100%
- IC50 [5]: 0.00012 µM
- remaining at 10 min, 0.5 µM [8]: 100%
- IC50 [24]: > 10 µM
- solubility [25]: 3 µg/mL (≈ 4.35 µM)
- Vd [26]: 2.1 L/kg
- inhibition [27]: Active
- Activity [28]: Non-toxic
- IC50 [29]: > 10 µM
- remaining at 10 min, 0.5 µM [16]: 93%
- IC50 [19]: 0.59 µM
- inhibition at 1 µM [30]: 96%
